Numbering of substitutions follows the chain as printed. Read-outs that look alike come from different tables or passages of the source. Blank lines part the entries; values can stand above or below the molecule they belong to.
Columns and labels:
Format in all cases: biochemical
[1] = molecular target: T1, wild-type bovine olfactory CNG channel (α3 subunit) (Bos taurus, UniProt Q03041)
T1 sequence (Q03041 1-663): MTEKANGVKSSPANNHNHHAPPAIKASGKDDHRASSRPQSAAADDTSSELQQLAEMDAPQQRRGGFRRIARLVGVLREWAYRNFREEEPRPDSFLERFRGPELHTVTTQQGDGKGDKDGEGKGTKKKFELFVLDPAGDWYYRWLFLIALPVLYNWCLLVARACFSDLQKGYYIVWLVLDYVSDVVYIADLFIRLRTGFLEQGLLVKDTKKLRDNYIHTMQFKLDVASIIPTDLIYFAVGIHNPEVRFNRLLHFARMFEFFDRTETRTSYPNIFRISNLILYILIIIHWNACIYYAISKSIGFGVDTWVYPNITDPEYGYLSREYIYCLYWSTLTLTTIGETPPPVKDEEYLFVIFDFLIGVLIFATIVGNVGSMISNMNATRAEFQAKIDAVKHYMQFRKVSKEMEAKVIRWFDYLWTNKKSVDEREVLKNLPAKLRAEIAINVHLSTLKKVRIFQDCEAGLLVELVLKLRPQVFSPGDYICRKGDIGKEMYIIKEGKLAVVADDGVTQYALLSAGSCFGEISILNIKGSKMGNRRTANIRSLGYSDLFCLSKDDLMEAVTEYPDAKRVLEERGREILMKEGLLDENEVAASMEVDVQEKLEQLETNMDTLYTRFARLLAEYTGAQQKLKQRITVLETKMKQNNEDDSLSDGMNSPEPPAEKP

[2] = molecular target: T2, E340N mutant bovine olfactory CNG channel (Bos taurus, UniProt Q03041, E340N)
T2 sequence (Q03041 1-663 E340N): T1 sequence (Q03041 1-663) with E340N

[3] = molecular target: T2, E340N mutant bovine olfactory CNG channel; assay: Blockage of macroscopic current by external Ca2+ or Mg2+, outside-out patches; settings: for Ki: mean ± SD
Summary of the method: (§1)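 Xenopus oocytes injected with wild-type or mutant channel mRNA; outside-out patches with 100 μM cGMP in the pipette. Bath: 110 mM NaCl, 2 mM EDTA, 10 mM HEPES, pH 7.4, plus Ca2+ (NTA-buffered) or Mg2+ (EDTA-buffered); unbuffered above 0.1 mM. Five 1-s ramps (−80 to +80 mV) averaged, leak subtracted. Current normalised to divalent-free current at the same voltage, Hill-fitted per patch; Ki and n given as mean ± SD.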

[4] = molecular target: T3, E340N^‡ mutant bovine olfactory CNG channel (Bos taurus, UniProt Q03041, E340Q); assay: as above
T3 sequence (Q03041 1-663 E340Q): T1 sequence (Q03041 1-663) with E340Q
Summary of the method: as §1

[5] = external Mg2+, −80 mV, one experiment
[6] = read-out: K 1/2,cG, −80 mV, single patch, Fig. 1 fit
[7] = −80 mV, single patch, Fig. 1 fit

- effect of external Ca2+ on K 1/2 for cAMP or cGMP ([1]; 1 mM Ca2+ in the patch pipette): did not significantly affect K 1/2
- effect of external Ca2+ on K 1/2 for cAMP or cGMP ([2]; 1 mM Ca2+ in the patch pipette): did not significantly affect K 1/2
- n, Hill coefficient of blockage ([3]; external Ca2+, +80 mV): 0.6 ± 0.2
- Ki ([3]; external Ca2+, +80 mV): 29000 ± 6000 µM
- n, Hill coefficient of blockage ([3]; external Ca2+, −80 mV): 0.6 ± 0.1
- Ki ([3]; external Ca2+, −80 mV): 6500 ± 4000 µM
- n, Hill coefficient of blockage ([4]; external Ca2+, +80 mV): 0.5 ± 0.2
- Ki ([4]; external Ca2+, +80 mV, mean ± SD): 19000 ± 12000 µM
- n, Hill coefficient of blockage ([4]; external Ca2+, −80 mV): 0.4 ± 0.2
- Ki ([4]; external Ca2+, −80 mV, mean ± SD): 2100 ± 600 µM
SMILES: [Ca+2] [Ca^2+]

- n, Hill coefficient of blockage ([3]; external Mg2+, +80 mV): 0.6 ± 0.1
- Ki ([3]; external Mg2+, +80 mV): 50000 ± 3600 µM
- n, Hill coefficient of blockage ([3]; external Mg2+, −80 mV): 0.6 ± 0.1
- Ki ([3]; external Mg2+, −80 mV): 17000 ± 7200 µM
- n, Hill coefficient of blockage ([4]; external Mg2+, +80 mV, one experiment): 0.3
- Ki [4, 5]: 3400 µM
- n, Hill coefficient of blockage [4, 5]: 0.5
SMILES: [Mg+2] [Mg^2+]

- n(−80 mV), Hill coefficient ([1]; cGMP): 2.7 ± 0.2
- I(−80 mV)/I(+80 mV) ([1]; cGMP-gated current): 1.11 ± 0.03
- EC50 ([1]; read-out: K 1/2, cGMP, +80 mV): 2.6 ± 0.6 µM
- EC50 ([1]; read-out: K 1/2, cGMP, −80 mV): 2.5 ± 0.5 µM
- EC50 [1, 6]: 3.2 µM
- n cG [1, 7]: 2.7
- n(−80 mV), Hill coefficient ([2]; cGMP): 2.1 ± 0.3
- I(−80 mV)/I(+80 mV) ([2]; cGMP-gated current): 0.55 ± 0.10
- EC50 ([2]; read-out: K 1/2, cGMP, +80 mV): 5.6 ± 1.8 µM
- EC50 ([2]; read-out: K 1/2, cGMP, −80 mV): 7.6 ± 4 µM
- EC50 [2, 6]: 6.6 µM
- n cG [2, 7]: 2.3
SMILES: Nc1nc2c(ncn2[C@@H]2O[C@@H]3COP(=O)(O)O[C@H]3[C@H]2O)c(=O)[nH]1 [cGMP]

From PMC2233693 (The Journal of General Physiology, 2000)
